{
  "source": "ChEMBL document CHEMBL5705899",
  "about": "(Biochem J, 2014)",
  "key": {"[1]": {"target": "Phosphatidylinositol 4-kinase alpha (Homo sapiens, UniProt P42356)", "assay": "Inhibition of PI4Kalpha (unknown origin) using D-myo-PtdIns as substrate incubated for 45 mins by ADP-Glo assay", "procedure,_shortened": "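PI4Kα: 1 nM enzyme, 72 μM ATP, 25 μM PtdIns. PI4Kβ: 2 nM enzyme, 220 μM ATP, 50 μM PtdIns. Reactions ran 45 min at ambient temperature; ADP-Glo reagent was added for 40 min, then detection reagent for 30 min, then luminescence was read.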"}, "[2]": {"test_system": "PI3-kinase p110-alpha/p85-alpha (Homo sapiens), P27986+P42336 [E545K]", "assay": "Inhibition of recombinant human N-terminal His6-tagged PI3Kalpha E545K mutant (2 to 1068 residues)/p85A (1 to 724 residues) expressed in baculovirus expression system at 1 uM using diC8 PIP2 as substrate incubated for 80 mins by ADP-Glo assay"}, "[3]": {"target": "Ephrin type-B receptor 1 (Homo sapiens) (UniProt P54762)", "assay": "Inhibition of recombinant human N-terminal His6-tagged EPHB1 (565 to 984 residues) expressed in baculovirus infected Sf21 cells assessed as remaining activity at 1 uM using Poly (Glu,Tyr) as substrate incubated for 30 mins in presence of [gamma-33P]ATP by filter binding method relative to control"}, "[4]": {"target": "MAP kinase-interacting serine/threonine-protein kinase 1 (Homo sapiens) (UniProt Q9BUB5)", "assay": "Inhibition of recombinant human N-terminal GST-tagged C-terminal His6-tagged MNK1 (2 to 424 residues) expressed in Escherichia coli assessed as remaining activity at 1 uM using eIF4E as substrate incubated for 30 mins in presence of [gamma-33P]ATP by filter binding method relative to control"}, "[5]": {"target": "Mitogen-activated protein kinase kinase kinase 3 (Homo sapiens) (UniProt Q99759)", "assay": "Inhibition of human MEKK3 at 1 uM using casein as substrate in presence of 33P-ATP by ProQinase assay"}, "[6]": {"target": "Mitogen-activated protein kinase 9 (Homo sapiens) (UniProt P45984)", "assay": "Inhibition of recombinant human N-terminal His6-tagged JNK2 (1 to 424 residues) expressed in baculovirus infected Sf21 cells assessed as remaining activity at 1 uM using ATF2 as substrate incubated for 30 mins in presence of [gamma-33P]ATP by filter binding method relative to control"}, "[7]": {"target": "High affinity nerve growth factor receptor (Homo sapiens) (UniProt P04629)", "sequence (P04629 33-796 limits assumed)": "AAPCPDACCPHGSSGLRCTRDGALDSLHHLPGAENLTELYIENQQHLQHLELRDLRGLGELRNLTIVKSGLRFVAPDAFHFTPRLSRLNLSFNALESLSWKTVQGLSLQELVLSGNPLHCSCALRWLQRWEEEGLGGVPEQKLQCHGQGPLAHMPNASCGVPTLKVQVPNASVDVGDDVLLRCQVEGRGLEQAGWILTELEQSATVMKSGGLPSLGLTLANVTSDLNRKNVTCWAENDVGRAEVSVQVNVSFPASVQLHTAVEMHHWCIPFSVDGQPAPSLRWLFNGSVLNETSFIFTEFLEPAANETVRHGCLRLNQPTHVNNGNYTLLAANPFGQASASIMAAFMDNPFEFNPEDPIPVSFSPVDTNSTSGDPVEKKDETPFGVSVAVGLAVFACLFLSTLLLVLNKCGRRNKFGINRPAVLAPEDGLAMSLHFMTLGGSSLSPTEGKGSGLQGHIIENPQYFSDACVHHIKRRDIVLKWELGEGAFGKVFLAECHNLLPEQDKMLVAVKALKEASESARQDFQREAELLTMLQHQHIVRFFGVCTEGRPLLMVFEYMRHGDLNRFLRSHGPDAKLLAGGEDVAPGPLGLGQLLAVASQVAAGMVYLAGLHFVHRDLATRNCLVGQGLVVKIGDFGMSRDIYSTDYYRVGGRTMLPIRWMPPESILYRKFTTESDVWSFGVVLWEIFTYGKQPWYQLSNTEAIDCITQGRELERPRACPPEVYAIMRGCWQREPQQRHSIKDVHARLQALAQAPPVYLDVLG", "assay": "Inhibition of human TRKA at 1 uM using PolyEY as substrate in presence of 33P-ATP by ProQinase assay"}, "[8]": {"target": "Phosphatidylinositol 4-kinase type 2-alpha (Homo sapiens, UniProt Q9BTU6)", "sequence (Q9BTU6 whole entry)": "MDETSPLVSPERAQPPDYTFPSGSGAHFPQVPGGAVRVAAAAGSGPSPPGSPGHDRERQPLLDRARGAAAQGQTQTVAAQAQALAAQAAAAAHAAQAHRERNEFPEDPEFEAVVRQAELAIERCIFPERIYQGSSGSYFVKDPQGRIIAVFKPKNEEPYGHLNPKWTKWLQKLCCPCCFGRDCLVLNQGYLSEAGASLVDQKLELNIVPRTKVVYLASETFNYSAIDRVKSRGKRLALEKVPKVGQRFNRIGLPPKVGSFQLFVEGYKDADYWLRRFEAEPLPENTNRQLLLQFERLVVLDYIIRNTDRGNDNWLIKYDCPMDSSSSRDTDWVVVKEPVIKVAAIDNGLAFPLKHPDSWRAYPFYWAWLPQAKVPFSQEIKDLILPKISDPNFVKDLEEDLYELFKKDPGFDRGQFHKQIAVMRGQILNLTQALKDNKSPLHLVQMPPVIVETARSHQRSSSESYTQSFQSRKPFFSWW", "assay": "Inhibition of PI4K2alpha (unknown origin) at 1 uM"}, "[9]": {"target": "Dual specificity testis-specific protein kinase 1 (Homo sapiens) (UniProt Q15569)", "assay": "Inhibition of recombinant human N-terminal GST-tagged TESK1 (1 to 315 residues) expressed in Escherichia coli assessed as remaining activity at 1 uM using Cofilin 2 as substrate incubated for 30 mins in presence of [gamma-33P]ATP by filter binding method relative to control"}, "[10]": {"target": "Serine/threonine-protein kinase 26 (Homo sapiens) (UniProt Q9P289)", "assay": "Inhibition of human MST4 at 1 uM using RB-CTF as substrate in presence of 33P-ATP by ProQinase assay"}, "[11]": {"target": "Tyrosine-protein kinase Fer (Homo sapiens) (UniProt P16591)", "assay": "Inhibition of human FER at 1 uM using polyEY as substrate in presence of 33P-ATP by ProQinase assay"}, "[12]": {"target": "Dual specificity protein kinase CLK2 (Homo sapiens) (UniProt P49760)", "assay": "Inhibition of recombinant human N-terminal GST-tagged CLK2 (138 to 499 residues) expressed in baculovirus infected Sf21 cells assessed as remaining activity at 1 uM using RNRYRDVSPFDHSR as substrate incubated for 30 mins in presence of [gamma-33P]ATP by filter binding method relative to control"}, "[13]": {"target": "Activin receptor type-2A (Homo sapiens) (UniProt P27037)", "sequence (P27037 whole entry)": "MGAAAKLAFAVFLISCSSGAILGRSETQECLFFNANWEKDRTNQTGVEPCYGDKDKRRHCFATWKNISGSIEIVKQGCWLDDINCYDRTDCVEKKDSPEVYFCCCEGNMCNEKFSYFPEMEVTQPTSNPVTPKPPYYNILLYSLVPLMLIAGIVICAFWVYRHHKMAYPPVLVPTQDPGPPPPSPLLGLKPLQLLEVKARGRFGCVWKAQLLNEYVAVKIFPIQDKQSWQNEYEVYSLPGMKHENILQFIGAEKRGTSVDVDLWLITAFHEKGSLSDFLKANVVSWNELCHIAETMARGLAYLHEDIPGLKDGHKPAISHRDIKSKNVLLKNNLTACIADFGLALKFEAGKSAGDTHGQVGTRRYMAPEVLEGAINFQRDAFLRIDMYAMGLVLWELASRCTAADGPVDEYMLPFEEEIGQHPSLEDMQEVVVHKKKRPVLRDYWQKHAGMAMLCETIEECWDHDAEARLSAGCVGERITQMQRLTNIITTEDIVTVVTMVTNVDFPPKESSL", "assay": "Inhibition of human ACVR2A at 1 uM using casein as substrate in presence of 33P-ATP by ProQinase assay"}, "[14]": {"target": "Serine/threonine-protein kinase PAK 4 (Homo sapiens) (UniProt O96013)", "sequence (O96013 whole entry, looked up)": "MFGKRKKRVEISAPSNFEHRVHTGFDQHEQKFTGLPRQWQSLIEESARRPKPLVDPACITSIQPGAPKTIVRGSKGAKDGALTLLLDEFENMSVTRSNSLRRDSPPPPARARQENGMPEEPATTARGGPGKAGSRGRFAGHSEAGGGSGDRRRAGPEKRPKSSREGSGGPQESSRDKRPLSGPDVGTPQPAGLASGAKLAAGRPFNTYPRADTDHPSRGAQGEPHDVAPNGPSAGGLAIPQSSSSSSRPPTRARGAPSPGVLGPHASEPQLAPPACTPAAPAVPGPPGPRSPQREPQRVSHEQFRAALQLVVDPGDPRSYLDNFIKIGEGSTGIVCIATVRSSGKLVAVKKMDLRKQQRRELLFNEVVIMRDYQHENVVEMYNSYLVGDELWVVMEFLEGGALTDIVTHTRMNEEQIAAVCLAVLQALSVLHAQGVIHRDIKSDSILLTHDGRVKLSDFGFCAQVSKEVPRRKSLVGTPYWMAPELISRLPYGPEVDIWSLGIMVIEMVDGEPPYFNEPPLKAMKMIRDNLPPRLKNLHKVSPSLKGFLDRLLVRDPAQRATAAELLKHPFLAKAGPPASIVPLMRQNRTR", "assay": "Inhibition of human PAK4 at 1 uM using bio-4xCHKT as substrate in presence of 33P-ATP by ProQinase assay"}, "[15]": {"target": "Calcium/calmodulin-dependent protein kinase kinase 2 (Homo sapiens) (UniProt Q96RR4)", "sequence (Q96RR4 2-588 limits assumed)": "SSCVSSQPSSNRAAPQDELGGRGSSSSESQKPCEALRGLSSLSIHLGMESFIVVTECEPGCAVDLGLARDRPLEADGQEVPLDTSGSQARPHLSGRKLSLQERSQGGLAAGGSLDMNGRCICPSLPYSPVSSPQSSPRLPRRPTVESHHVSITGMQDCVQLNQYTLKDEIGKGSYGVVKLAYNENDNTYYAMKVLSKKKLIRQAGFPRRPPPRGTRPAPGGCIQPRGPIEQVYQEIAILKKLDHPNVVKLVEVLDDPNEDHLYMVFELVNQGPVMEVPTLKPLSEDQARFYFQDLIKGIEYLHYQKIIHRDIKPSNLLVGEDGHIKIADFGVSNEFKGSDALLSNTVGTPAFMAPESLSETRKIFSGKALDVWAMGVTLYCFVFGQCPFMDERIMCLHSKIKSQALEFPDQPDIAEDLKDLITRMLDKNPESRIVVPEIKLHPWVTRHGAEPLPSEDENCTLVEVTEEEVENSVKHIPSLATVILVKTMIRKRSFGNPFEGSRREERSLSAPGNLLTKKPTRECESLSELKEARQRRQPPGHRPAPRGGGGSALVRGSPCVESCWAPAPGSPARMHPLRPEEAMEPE", "assay": "Inhibition of recombinant human N-terminal GST-tagged CAMKKbeta (1 to 541 residues) expressed in Escherichia coli assessed as remaining activity at 1 uM using DGEFLRTSCGSPNYAARRR as substrate incubated for 30 mins in presence of [gamma-33P]ATP by filter binding method relative to control"}, "[16]": {"target": "Death-associated protein kinase 3 (Homo sapiens) (UniProt O43293)", "assay": "Inhibition of human DAPK3 at 1 uM using RBER-GSK3 as substrate in presence of 33P-ATP by ProQinase assay"}, "Homo sapiens [17]": {"species_on_record": "Homo sapiens", "assay": "Inhibition of DGK (unknown origin) at 1 uM"}, "[18]": {"target": "Serine/threonine-protein kinase 3 (Homo sapiens) (UniProt Q13188)", "sequence (Q13188 whole entry)": "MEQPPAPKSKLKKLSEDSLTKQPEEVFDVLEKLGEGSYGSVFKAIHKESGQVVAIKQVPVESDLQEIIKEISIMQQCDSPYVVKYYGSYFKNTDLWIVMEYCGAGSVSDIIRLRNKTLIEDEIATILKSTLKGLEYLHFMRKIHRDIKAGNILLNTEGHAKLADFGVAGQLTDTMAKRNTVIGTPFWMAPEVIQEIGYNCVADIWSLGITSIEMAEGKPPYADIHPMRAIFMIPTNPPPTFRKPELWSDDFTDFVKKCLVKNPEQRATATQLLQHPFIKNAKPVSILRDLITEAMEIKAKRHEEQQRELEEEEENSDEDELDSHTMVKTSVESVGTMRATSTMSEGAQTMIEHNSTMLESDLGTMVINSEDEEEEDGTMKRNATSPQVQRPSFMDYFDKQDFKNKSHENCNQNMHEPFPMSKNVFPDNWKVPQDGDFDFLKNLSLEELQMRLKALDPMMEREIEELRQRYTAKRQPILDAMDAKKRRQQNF", "assay": "Inhibition of human MST2 at 1 uM using RB-CTF as substrate in presence of 33P-ATP by ProQinase assay"}, "[19]": {"target": "Ribosomal protein S6 kinase alpha-5 (Homo sapiens) (UniProt O75582)", "assay": "Inhibition of human RPS6KA5 at 1 uM using RBER-CHKtide as substrate in presence of 33P-ATP by ProQinase assay"}, "[20]": {"target": "Cyclin-Y/Cyclin-dependent kinase 16 (Homo sapiens) (UniProt Q00536+Q8ND76)", "assay": "Inhibition of human PCTAIRE1/CyclinY at 1 uM using RBER-GSK3 as substrate in presence of 33P-ATP by ProQinase assay", "assay_type": "protein-complex assay"}, "[21]": {"target": "Casein kinase I isoform alpha (Homo sapiens) (UniProt P48729)", "sequence (P48729 2-337 limits assumed)": "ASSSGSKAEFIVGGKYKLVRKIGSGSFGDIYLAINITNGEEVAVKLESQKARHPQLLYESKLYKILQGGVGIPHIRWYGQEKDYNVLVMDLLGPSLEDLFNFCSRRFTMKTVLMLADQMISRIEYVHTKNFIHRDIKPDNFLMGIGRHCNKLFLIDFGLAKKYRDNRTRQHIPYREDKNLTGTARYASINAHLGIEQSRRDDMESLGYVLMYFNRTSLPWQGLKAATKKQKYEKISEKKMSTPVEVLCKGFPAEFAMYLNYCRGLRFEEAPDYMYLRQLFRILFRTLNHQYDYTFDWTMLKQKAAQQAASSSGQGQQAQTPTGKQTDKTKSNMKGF", "assay": "Inhibition of human CK1alpha1 at 1 uM using casein as substrate in presence of 33P-ATP by ProQinase assay"}, "[22]": {"target": "Tyrosine-protein kinase receptor UFO (Homo sapiens) (UniProt P30530)", "sequence (P30530 whole entry)": "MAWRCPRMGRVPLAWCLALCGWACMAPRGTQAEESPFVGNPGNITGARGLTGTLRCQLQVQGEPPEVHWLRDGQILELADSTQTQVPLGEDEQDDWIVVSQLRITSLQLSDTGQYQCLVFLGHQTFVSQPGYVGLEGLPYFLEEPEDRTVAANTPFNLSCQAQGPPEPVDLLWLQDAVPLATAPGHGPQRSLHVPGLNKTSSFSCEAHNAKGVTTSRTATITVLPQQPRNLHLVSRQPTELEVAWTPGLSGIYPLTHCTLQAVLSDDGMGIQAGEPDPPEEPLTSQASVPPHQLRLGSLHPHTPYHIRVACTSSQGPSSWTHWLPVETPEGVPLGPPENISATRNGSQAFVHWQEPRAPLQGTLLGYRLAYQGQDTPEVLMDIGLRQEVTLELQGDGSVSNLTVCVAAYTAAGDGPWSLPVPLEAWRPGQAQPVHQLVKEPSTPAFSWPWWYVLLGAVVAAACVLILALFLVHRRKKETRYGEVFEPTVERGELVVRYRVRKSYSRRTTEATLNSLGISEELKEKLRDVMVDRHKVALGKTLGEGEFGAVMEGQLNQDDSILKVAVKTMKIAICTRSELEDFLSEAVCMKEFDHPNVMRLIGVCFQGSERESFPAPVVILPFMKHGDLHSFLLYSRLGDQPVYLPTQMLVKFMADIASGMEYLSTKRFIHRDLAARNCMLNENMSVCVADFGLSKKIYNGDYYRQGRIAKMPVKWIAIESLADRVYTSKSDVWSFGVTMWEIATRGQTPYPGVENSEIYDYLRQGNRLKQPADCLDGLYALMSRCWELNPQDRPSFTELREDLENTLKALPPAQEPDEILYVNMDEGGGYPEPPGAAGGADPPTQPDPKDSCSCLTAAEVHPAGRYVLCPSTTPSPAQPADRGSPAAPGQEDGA", "assay": "Inhibition of human AXL at 1 uM using polyEy as substrate in presence of 33P-ATP by ProQinase assay"}, "[23]": {"target": "Myosin light chain kinase, smooth muscle (Homo sapiens) (UniProt Q15746)", "assay": "Inhibition of human MYLK at 1 uM using RB-S6P as substrate in presence of 33P-ATP by ProQinase assay"}, "Homo sapiens [24]": {"species_on_record": "Homo sapiens", "assay": "Inhibition of recombinant human MKK1 (2 to 393 residues) expressed in Escherichia coli assessed as remaining activity at 1 uM using MBP as substrate incubated for 30 mins in presence of [gamma-33P]ATP by filter binding method relative to control"}},
  "note": "Activity calls are given as the source filed them. The calls are words filed in the database; no cut-off is given here.",
  "data": [
    {"smiles": "CC(C)(O)CNc1ncc(-c2ccnc(Nc3ccnc(Cl)c3)n2)c(CC2CC2)n1", "values": [
      {"measurement": "IC50", "setting": "[1]", "result": 4.07, "unit": "µM"},
      {"measurement": "inhibition", "setting": "[2]", "result": "inactive"},
      {"measurement": "Activity", "setting": "[3]", "result": 99, "unit": "%"},
      {"measurement": "Activity", "setting": "[4]", "result": 122, "unit": "%"},
      {"measurement": "inhibition", "setting": "[5]", "result": "inactive"},
      {"measurement": "Activity", "setting": "[6]", "result": 113, "unit": "%"},
      {"measurement": "inhibition", "setting": "[7]", "result": "inactive"},
      {"measurement": "inhibition", "setting": "[8]", "result": "inactive"},
      {"measurement": "Activity", "setting": "[9]", "result": 95, "unit": "%"},
      {"measurement": "inhibition", "setting": "[10]", "result": "inactive"},
      {"measurement": "inhibition", "setting": "[11]", "result": "inactive"},
      {"measurement": "Activity", "setting": "[12]", "result": 82, "unit": "%"},
      {"measurement": "inhibition", "setting": "[13]", "result": "inactive"},
      {"measurement": "inhibition", "setting": "[14]", "result": "inactive"},
      {"measurement": "Activity", "setting": "[15]", "result": 108, "unit": "%"},
      {"measurement": "inhibition", "setting": "[16]", "result": "inactive"},
      {"measurement": "inhibition", "setting": "Homo sapiens [17]", "result": "inactive"},
      {"measurement": "inhibition", "setting": "[18]", "result": "inactive"},
      {"measurement": "inhibition", "setting": "[19]", "result": "inactive"},
      {"measurement": "inhibition", "setting": "[20]", "result": "inactive"},
      {"measurement": "inhibition", "setting": "[21]", "result": "inactive"},
      {"measurement": "inhibition", "setting": "[22]", "result": "inactive"},
      {"measurement": "inhibition", "setting": "[23]", "result": "inactive"},
      {"measurement": "Activity", "setting": "Homo sapiens [24]", "result": 122, "unit": "%"}
    ]}
  ]
}
